{"data": "Measured values of several laboratories", "note": "Protocols differ between the studies behind these lines."}
{"SMILES": "Cl.Cn1c(=O)n(CCCCN2CCC3(CC2)OCc2ccccc23)c2ccccc21", "test system": "male Sprague-Dawley rat, brain", "setting": "intravenous, 10 mg/kg", "quantity": "tissue/plasma ratio", "value": 0.48}
{"SMILES": "CC[C@H](C)[C@H]1C(=O)N[C@H]([C@H](C)O)C(=O)NCC(=O)N[C@@H](CC(C)C)C(=O)N2CCC[C@H]2C(=O)N[C@@H](Cc2ccc(O)cc2)C(=O)N[C@H](CC(C)C)C(=O)N2CCC[C@@H]2C(=O)NCC(=O)N[C@@H](Cc2ccc(O)cc2)C(=O)N1C", "test system": "aqueous buffer", "setting": "18 h, pH 7.4", "quantity": "solubility", "value": "933 µM"}
{"SMILES": "CC(c1cncnc1)n1c(=S)[nH]c2ccc(Cl)cc2c1=O (centres unmarked)", "test system": "Caco-2", "setting": "10 µM, 90 min, pH 7.4", "quantity": "Papp B→A", "value": "38.4 ×10⁻⁶ cm/s"}
{"SMILES": "C/C=C1/CN2CC[C@@]34c5cc(O)ccc5N(C)[C@]35OC[C@@]4(C(=O)OC)[C@H]1C[C@H]25", "test system": "Caco-2", "setting": "10 µM, 2 h, pH 7.4", "quantity": "Papp B→A", "value": "30.9 ×10⁻⁶ cm/s"}
{"SMILES": "O=c1c2cc(Cl)c(CO)cc2[nH]c(=S)n1Cc1cncnc1", "test system": "Caco-2", "setting": "10 µM, 90 min, pH 7.4", "quantity": "Papp A→B", "value": "14 ×10⁻⁶ cm/s"}
{"SMILES": "C/C=C1/CN2CC[C@]34C(=C(C(=O)OC)[C@H]1C[C@H]23)Nc1ccccc14", "test system": "Caco-2", "setting": "10 µM, 2 h, pH 7.4", "quantity": "Papp A→B", "value": "38.1 ×10⁻⁶ cm/s"}
{"SMILES": "CC=CCC(C)C1OC(=O)C(C(C)C)N(C)C(=O)C(CC(C)C)N(C)C(=O)C(CC(C)C)N(C)C(=O)C(C)NC(=O)C(C)NC(=O)C(CC(C)C)N(C)C(=O)C(C(C)C)NC(=O)C(CC(C)C)N(C)C(=O)CN(C)C(=O)C(CC)NC(=O)C1NC (centres unmarked)", "test system": "aqueous buffer", "setting": "18 h, pH 7.4", "quantity": "solubility", "value": "91 µM"}
{"SMILES": "COc1cc(C2C3=C(COC3=O)N(CCO)c3cc4c(cc32)CCC4)cc(OC)c1OC (centres unmarked)", "assay": "general toxicity", "test system": "female C57BL/6 mouse", "setting": "intraperitoneal, single dose", "quantity": "MTD", "value": "≥ 400 mg/kg"}
